Common to all, as to type: cell-based, human
The subject of one test is NCI-H460. Briefly: MTT cytotoxicity assay, NCI-H460. The following applies: read-out: IC50 NCI-H460, cells treated for 24 h. The method in brief:
(§1)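 Tumour lines and the normal liver line HL-7702 came from the Shanghai Cell Bank. Cells were cultured in RPMI 1640 or DMEM with 10% FBS and 1% streptomycin at 37 °C, 5% CO2. Cells were exposed to test compounds, and viability was read by MTT reduction to derive IC50. Cisplatin was run as reference control.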
On the technique in general: Tetrazolium assays rely on reduction of a dye to a coloured formazan, in cell work by metabolically active cells.

For a further test, the system named is Hep-G2. Put plainly: MTT cytotoxicity assay, Hep-G2. Particulars: read-out: IC50 Hep-G2, cells treated for 24 h. The method in brief: as §1
Another test concerns T24. Put plainly: MTT cytotoxicity assay, T24. The following applies: read-out: IC50 T24, cells treated for 24 h. The method in brief: as §1
The test system of another test is HL-7702. Briefly: MTT cytotoxicity assay, normal liver cell line HL-7702. The following applies: read-out: IC50 HL-7702, cells treated for 24 h. The gist of the method: as §1

For orientation: IC50 means the concentration that gives 50% inhibition.

On to `N.N.[Cl][Pt][Cl]` [Cisplatin], for which the half-maximal inhibitory concentration (IC50) in the test with NCI-H460 is 11.7 ± 2.26 µM; in the test on Hep-G2, 19.6 ± 1.39 µM; with T24, 22.9 ± 0.93 µM; with HL-7702 it was 13.4 ± 1.56 µM.
